# Measurements gathered from unrelated publications.
# Compare with care: the assays were run in different laboratories.
# Target: Serine/threonine-protein kinase 32A (STK32A, Homo sapiens, UniProt Q8WU08)
effect on,technique,tested at,remaining binding [%],Structure (SMILES)
binding,,1 µM,71,Cc1cnn2ncc(-c3ccnc(N(C)C)n3)c2c1
binding,competition with immobilised ligand,0.1 µM,94,C[C@@H](c1ccc(-n2cnc3c(N)ncnc32)cc1)N1CCc2nn(C)c(Cc3ccccc3)c2C1=O
binding,competition with immobilised ligand,5 µM,100,COc1ncc2cc3ccccc3nc2c1C#N
cell-free assay,competition with immobilised ligand,1 µM,100,NS(=O)(=O)c1cc(NC(=O)Cc2ccccc2)ccc1Oc1cccc(Cl)c1
binding,,1 µM,64,C[C@H]1CCN(c2nccc(-c3cnn4ncccc34)n2)C1
binding,competition with immobilised ligand,1 µM,79,Cc1cnc(Nc2ccc(C(=O)N3CCC(N4CCCC4)CC3)cc2)nc1-c1cc2ccccc2s1
binding,competition with immobilised ligand,1 µM,100,CNC(=O)[C@@H]1CC[C@@H](n2c(-c3ccc4cnccc4c3)nc3ccc(C(=O)NCc4cccc(C(N)=O)c4)cc32)C1
binding,,1 µM,58,c1cnn2ncc(-c3ccnc(N4CCC45COC5)n3)c2c1
binding,competition with immobilised ligand,1 µM,88,CNC(=O)Nc1ccc2c(c1)CC[C@@]21OC(=O)N(CC(=O)N(Cc2ccc(F)cc2)[C@@H](C)C(F)(F)F)C1=O
binding,competition with immobilised ligand,1 µM,95,O=C(Nc1c[nH]nc1C(=O)NC1CCNCC1)c1cc(F)cc(F)c1
binding,competition with immobilised ligand,1 µM,91,C=CC(=O)N1CCC(C(=O)NCC(=O)N2CCN(c3nc(-c4cnc(N)nc4C(F)F)nc(N4CCOCC4)n3)CC2)CC1
binding,,1 µM,87,N[C@H]1CCN(c2nccc(-c3cnn4ncccc34)n2)C1
binding,competition with immobilised ligand,1 µM,94,COc1cnc(Nc2cccc(S(N)(=O)=O)c2)nc1N1CCN(c2ccccc2)CC1
binding,,1 µM,100,CN(C)c1ncc(F)c(-c2cnn3ncccc23)n1
cell-free assay,competition with immobilised ligand,1 µM,100,CN([C@@H]1CCc2c(CC(=O)O)c3cc(S(C)(=O)=O)ccc3n2C1)S(=O)(=O)c1ccc(F)cc1
binding,competition with immobilised ligand,1 µM,100,O=C(c1ccc(Nc2nccc(-c3cc4ccccc4s3)n2)cc1)N1CCC(N2CCCC2)CC1
cell-free assay,competition with immobilised ligand,1 µM,82,CC(=O)Nc1c(C(C)=O)c(=O)n(C)c2nc(-c3ccc(Cl)cc3Cl)c(-c3ccc(Cl)cc3)cc12
binding,competition with immobilised ligand,1 µM,70,O=C(c1ccc(Nc2ncc(Cl)c(-c3ccc(Cl)s3)n2)cc1)N1CCC(N2CCCC2)CC1
cell-free assay,competition with immobilised ligand,1 µM,100,COc1ccc2c(c1)O[C@H](c1ccc(OC)c(OC)c1)C[C@@H]2NC(=O)C1(c2ccc3c(c2)OC(F)(F)O3)CC1
binding,,1 µM,100,CC1CCCN1c1nccc(-c2cnn3ncccc23)n1 (stereo not shown)
cell-free assay,competition with immobilised ligand,1 µM,68,CN(C(=O)c1ccccc1)c1cc(N(C)c2ccc3c(c2)CCc2ccc(C(=O)NCCN4CCOCC4)cc2C3=O)ccc1F
binding,competition with immobilised ligand,1 µM,100,CCN1CCN(Cc2ccc(C(=O)Nc3ccc(C)c(Oc4ccc5c(c4)CC(=O)N5)c3)cc2C(F)(F)F)CC1
